Data reported in PMC9037807 (RSC Advances, 2021).
Values joined by “and” are separate entries in the source; they are usually repeats but may differ in a detail not shown here. Equal values may be shown once.

How the values were obtained:
[1] = tested on: carrageenan-induced rat paw edema; assay: Carrageenan-induced rat paw edema model; format: in vivo; conditions: 10 mg kg−1 po, n = 4; for Edema inhibition %, 1 h / Edema thickness ± SEM, 1 h: 1 h after carrageenan injection; for Edema inhibition %, 3 h / Edema thickness ± SEM, 3 h: 3 h after carrageenan injection; for Edema inhibition %, 6 h / Edema thickness ± SEM, 6 h: 6 h after carrageenan injection
Outline: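 Rats were dosed orally with test compound (10 mg kg−1) in 5% aqueous DMSO (v/v). […] Thirty minutes after dosing, 0.02 ml of 1% carrageenan was injected sub-plantar. Paw thickness was measured 1, 3 and 6 h after injection, and edema inhibition % was calculated from paw thickness.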

ovine COX-1 = molecular target: T1, ovine COX-1 (Ovis aries, UniProt P05979); assay: In vitro cyclooxygenase; format: biochemical
T1 sequence (P05979 25-600): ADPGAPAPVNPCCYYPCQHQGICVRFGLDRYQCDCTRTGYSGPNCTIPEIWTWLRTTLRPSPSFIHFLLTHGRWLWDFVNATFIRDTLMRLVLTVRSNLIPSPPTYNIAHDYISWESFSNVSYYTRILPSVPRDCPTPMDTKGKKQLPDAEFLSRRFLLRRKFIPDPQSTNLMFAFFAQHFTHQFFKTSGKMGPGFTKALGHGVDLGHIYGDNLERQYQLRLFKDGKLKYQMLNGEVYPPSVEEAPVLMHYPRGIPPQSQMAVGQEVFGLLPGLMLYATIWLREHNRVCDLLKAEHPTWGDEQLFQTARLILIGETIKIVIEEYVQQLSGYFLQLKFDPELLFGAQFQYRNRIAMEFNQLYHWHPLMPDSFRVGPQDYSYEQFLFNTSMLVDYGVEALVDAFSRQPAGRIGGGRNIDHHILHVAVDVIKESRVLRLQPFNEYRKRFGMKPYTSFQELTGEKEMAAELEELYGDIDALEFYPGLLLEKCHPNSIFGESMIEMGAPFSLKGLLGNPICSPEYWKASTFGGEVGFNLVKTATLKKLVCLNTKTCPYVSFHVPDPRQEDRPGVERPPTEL

rat's stomach = assay: Histo-pathological study of glandular and non-glandular stomach; format: in vivo; conditions: text description
ovine COX-2 = molecular target: T2, ovine COX-2 (Ovis aries, UniProt P79208); assay: In vitro cyclooxygenase; format: biochemical; conditions: for Selectivity index (SI): COX-1 IC50/COX-2 IC50
T2 sequence (P79208 17-603): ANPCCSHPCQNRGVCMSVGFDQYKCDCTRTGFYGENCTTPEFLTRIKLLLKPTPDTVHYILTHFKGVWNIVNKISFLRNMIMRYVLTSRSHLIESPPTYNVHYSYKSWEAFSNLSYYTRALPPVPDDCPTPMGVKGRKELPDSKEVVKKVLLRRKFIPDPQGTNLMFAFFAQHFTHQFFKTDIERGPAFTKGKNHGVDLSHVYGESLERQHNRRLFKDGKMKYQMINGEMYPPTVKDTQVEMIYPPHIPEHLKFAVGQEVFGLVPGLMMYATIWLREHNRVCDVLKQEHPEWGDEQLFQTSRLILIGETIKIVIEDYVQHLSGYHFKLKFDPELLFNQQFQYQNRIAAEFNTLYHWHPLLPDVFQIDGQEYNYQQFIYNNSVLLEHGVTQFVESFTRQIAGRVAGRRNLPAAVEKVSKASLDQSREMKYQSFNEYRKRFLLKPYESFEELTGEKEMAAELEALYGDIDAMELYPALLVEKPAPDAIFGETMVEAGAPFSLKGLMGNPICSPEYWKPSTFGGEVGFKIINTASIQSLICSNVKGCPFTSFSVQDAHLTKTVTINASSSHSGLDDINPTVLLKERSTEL

rat stomach = assay: Ulcerogenic liability; format: in vivo; conditions: rats sacrificed 4 h after drug administration

Structure (SMILES) | Edema inhibition %, 1 h [1] [%] | Edema thickness ± SEM, 1 h [1] [mm] | Edema inhibition %, 3 h [1] [%] | Edema thickness ± SEM, 3 h [1] [mm] | Edema inhibition %, 6 h [1] | Edema thickness ± SEM, 6 h [1] [mm] | IC50 (ovine COX-1) [µM] | Severity of histopathological lesions of the stomach (in words) (rat's stomach) | IC50 (ovine COX-2) [µM] | Selectivity index (SI) (ovine COX-2) | Ulcer index, mean (rat stomach) [mm]
CS(=O)(=O)c1ccc(-c2nc3ccccc3n2CC(=O)N/N=C/c2ccc(Cl)cc2)cc1 [11b, (E)-N′-(4-Chlorobenzylidene)-2-(2-(4-(methylsulfonyl)phenyl)-1H-benzo[d]imidazol-1-yl) acetohydrazide] | 86 | 0.357 ± 0.012 | 93 | 0.155 ± 0.002 | 95% | 0.094 ± 0.006 | 13.4 | mild pathological lesions | 0.1 | 134 | 0.83
COc1ccc(/C=N/NC(=O)Cn2c(-c3ccc(S(C)(=O)=O)cc3)nc3cc(C)ccc32)cc1 [11k, (E)-N′-(4-Methoxybenzylidene)-2-(5-methyl-2-(4-(methylsulfonyl)phenyl)-1H-benzo[d]imidazol-1-yl) acetohydrazide] | 82 | 0.464 ± 0.014 | 92 | 0.189 ± 0.017 | 94% | 0.111 ± 0.009 | 12.3 | mild to moderate lesions | 0.1 | 123 | 4.5
C/C(=N\NC(=O)Cn1c(-c2ccc(S(C)(=O)=O)cc2)nc2cc(Cl)ccc21)c1ccc(Cl)cc1 [12d, (E)-2-(5-Chloro-2-(4-(methylsulfonyl)phenyl)-1H-benzo[d]imidazol-1-yl)-N′-(1-(4-chlorophenyl)ethylidene) acetohydrazide] | 89 | 0.286 ± 0.009 | 93 | 0.154 ± 0.008 | 94.7% and 95% | 0.098 ± 0.005 | 13.2 | mild pathological lesions | 0.1 | 132 | 1
